# pIC50: −log10 of the molar value.
# Legend:
# [1] = test system: Respiratory syncytial virus; assay: Antiviral activity against RSV RSS in Hep2 cells by XTT assay; type: functional, organism-based, HEp-2; details: for pIC50: human respiratory syncytial virus, RSS, HEp-2
# Outline: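 HEp-2 cells infected with RSV RSS strain in the presence of compound, incubated 6 days at 37 °C. Residual viability was read by XTT metabolism to a coloured product, and IC50 was derived.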
# [2] = test system: Respiratory syncytial virus; assay: Antiviral activity against RSV RSS in Hep2 cells by plaque assay; type: functional, organism-based, HEp-2; details: for pIC50: human respiratory syncytial virus, RSS, HEp-2
# Outline: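 HEp-2 monolayers infected with RSV RSS strain and allowed 2 h adsorption. Compound was then added in medium with 0.6% agarose and incubated 5 days at 37 °C. Monolayers were fixed, the overlay removed, and plaques stained with methylene blue.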
# [3] = Aqueous solubility at pH 7.0; type: physicochemical
# [4] = test system: Respiratory syncytial virus; assay: Antiviral activity against RSV RSS in Hep2 cells by ELISA; type: functional, organism-based, HEp-2; details: for pIC50: human respiratory syncytial virus, RSS, HEp-2
# Outline: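 HEp-2 cells infected with RSV RSS strain and exposed to compound for 3 days at 37 °C. Monoclonal antibodies to RSV F, N and P proteins were detected with an enzyme-linked secondary antibody. Substrate conversion to a coloured product was read by optical density, and IC50 was derived.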
# [5] = Cytotoxicity against RSV RSS infected Hep2 cells by XTT assay; type: cell-based; details: human, hep-2
# Outline: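 Same XTT format (HEp-2 cells, 6 days at 37 °C, XTT read-out) run in parallel without virus. TD50 is the concentration giving 50% cell death in the absence of virus.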
# [6] = Cytotoxicity against RSV RSS infected Hep2 cells by ELISA; type: cell-based; details: human, hep-2
# [7] = Cytotoxicity against RSV RSS infected Hep2 cells by plaque assay; type: cell-based; details: human, hep-2
# [8] = Fraction unbound ligand in human serum; type: ADME, cell-free
# Serum [9] = assay: Protein binding in human serum; type: ADME, cell-free
# Cytochrome P450 3A4 = Cytochrome P450 3A4 (Homo sapiens, UniProt P08684); assay: Inhibition of CYP3A4; type: ADME
# Sequence of Cytochrome P450 3A4 (P08684 whole entry, canonical isoform): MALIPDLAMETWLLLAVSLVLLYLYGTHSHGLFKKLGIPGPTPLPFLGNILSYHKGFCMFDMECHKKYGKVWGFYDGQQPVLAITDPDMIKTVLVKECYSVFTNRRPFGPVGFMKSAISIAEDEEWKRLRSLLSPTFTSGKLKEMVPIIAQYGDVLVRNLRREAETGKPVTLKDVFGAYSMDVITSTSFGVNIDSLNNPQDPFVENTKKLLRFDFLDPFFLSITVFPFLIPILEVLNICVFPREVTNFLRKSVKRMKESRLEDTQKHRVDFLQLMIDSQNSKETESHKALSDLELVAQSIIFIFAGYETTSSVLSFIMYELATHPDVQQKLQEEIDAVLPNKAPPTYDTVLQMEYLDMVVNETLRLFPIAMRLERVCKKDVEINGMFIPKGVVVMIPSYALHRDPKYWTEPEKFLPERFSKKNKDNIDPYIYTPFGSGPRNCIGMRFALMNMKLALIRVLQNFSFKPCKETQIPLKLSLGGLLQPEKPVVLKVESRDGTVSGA
# Outline: (§1)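 CYP inhibition was assessed as an effect on the metabolism of isoform-specific probe substrates for CYP3A4, 1A2, 2D6, 2C9 and 2C19.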
# in vivo [10] = details: rat, plasma, iv, 5 mg/kg
# [11] = Half life in rat at 5 mg/kg, iv; details: in vivo
# [12] = Half life in rat at 5 mg/kg, po; details: in vivo
# Serum [13] = assay: Protein binding in dog serum; type: ADME, cell-free, Canis lupus familiaris
# [14] = Cmax in rat at 5 mg/kg, po; type: ADME, organism-based; parameters: dose 5 mg/kg, route oral; details: in vivo
# Outline: (§2)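 Rat, oral dose of 5 mg/kg in a lipid-based formulation, n = 3. Bioavailability was calculated relative to the 5 mg/kg intravenous dose.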
# [15] = Volume of distribution in rat at 5 mg/kg, iv; type: ADME, organism-based; parameters: dose 5 mg/kg, route intravenous; details: in vivo, read-out: Vss
# Outline: (§3)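 Rat, single intravenous dose of 5 mg/kg, n = 3. Parameters were derived from plasma concentrations.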
# [16] = Oral bioavailability in rat at 5 mg/kg, po in lipid based formulation; type: ADME, organism-based; details: in vivo; outline: as §2
# [17] = Fraction unbound ligand in rat serum; type: ADME, cell-free
# Cytochrome P450 2C9 = Cytochrome P450 2C9 (Homo sapiens, UniProt P11712); assay: Inhibition of CYP2C9; type: ADME; outline: as §1
# Sequence of Cytochrome P450 2C9 (P11712 whole entry): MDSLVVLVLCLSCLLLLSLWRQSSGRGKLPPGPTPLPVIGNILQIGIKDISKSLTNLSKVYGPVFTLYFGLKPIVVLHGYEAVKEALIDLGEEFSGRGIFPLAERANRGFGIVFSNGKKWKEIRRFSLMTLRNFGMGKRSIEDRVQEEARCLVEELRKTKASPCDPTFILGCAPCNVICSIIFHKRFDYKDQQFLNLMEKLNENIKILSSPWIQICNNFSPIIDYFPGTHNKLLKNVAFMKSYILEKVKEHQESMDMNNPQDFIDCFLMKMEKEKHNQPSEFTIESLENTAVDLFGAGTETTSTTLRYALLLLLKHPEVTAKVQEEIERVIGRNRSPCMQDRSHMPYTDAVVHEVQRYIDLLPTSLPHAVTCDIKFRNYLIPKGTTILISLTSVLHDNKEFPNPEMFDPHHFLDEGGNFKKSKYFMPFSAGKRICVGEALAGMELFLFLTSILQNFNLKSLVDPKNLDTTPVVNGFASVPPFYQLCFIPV
# Cytochrome P450 2D6 = Cytochrome P450 2D6 (Homo sapiens, UniProt P10635); assay: Inhibition of CYP2D6; type: ADME; outline: as §1
# Sequence of Cytochrome P450 2D6 (P10635 whole entry): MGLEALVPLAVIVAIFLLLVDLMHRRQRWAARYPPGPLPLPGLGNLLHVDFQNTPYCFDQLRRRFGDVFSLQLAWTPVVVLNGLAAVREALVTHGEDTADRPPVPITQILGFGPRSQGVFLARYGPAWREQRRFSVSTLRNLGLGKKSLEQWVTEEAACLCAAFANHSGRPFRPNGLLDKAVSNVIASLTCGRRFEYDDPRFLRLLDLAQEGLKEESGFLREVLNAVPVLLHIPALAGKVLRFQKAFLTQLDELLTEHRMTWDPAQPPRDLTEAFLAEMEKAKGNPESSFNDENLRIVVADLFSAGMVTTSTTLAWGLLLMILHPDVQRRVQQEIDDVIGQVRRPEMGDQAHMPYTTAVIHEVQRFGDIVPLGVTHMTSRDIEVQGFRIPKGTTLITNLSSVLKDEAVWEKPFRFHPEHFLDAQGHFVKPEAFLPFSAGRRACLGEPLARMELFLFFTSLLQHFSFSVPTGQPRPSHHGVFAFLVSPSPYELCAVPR
# Cytochrome P450 2C19 = Cytochrome P450 2C19 (Homo sapiens, UniProt P33261); assay: Inhibition of CYP2C19; type: ADME; outline: as §1
# Sequence of Cytochrome P450 2C19 (P33261 whole entry): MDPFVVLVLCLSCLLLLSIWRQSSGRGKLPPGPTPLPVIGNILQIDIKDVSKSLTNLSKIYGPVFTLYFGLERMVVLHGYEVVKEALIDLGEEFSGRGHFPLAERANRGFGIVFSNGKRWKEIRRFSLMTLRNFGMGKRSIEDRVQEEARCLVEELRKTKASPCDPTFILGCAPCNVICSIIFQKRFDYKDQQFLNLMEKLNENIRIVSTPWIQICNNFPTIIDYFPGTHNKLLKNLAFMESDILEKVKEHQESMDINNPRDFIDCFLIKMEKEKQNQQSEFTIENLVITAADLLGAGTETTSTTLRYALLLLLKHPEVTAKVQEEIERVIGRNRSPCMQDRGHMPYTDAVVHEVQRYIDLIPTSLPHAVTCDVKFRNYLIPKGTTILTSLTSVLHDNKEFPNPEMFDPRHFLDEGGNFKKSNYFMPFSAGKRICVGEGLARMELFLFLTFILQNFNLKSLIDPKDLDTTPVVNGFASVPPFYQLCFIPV
# Cytochrome P450 1A2 = target: T1, Cytochrome P450 1A2 (Homo sapiens, UniProt P05177); assay: Inhibition of CYP1A2; type: ADME; outline: as §1
# T1 sequence (P05177 whole entry): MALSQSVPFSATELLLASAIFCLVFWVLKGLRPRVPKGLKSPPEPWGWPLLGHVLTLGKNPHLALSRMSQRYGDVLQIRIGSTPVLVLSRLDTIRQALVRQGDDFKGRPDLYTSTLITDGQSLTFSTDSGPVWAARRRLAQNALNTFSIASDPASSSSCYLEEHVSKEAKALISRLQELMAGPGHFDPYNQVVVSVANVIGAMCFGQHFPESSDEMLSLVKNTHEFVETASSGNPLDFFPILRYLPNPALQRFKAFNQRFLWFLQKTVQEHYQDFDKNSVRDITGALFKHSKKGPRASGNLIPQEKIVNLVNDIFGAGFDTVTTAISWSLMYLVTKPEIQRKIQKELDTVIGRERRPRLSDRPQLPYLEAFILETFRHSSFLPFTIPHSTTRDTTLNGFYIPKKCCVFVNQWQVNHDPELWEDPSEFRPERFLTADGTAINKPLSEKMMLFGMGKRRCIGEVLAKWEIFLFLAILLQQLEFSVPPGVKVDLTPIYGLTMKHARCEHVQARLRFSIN
# [18] = Cmax in rat at 5 mg/kg, iv; type: ADME, organism-based; parameters: dose 5 mg/kg, route intravenous; details: in vivo; outline: as §3
# [19] = Apparent permeability coefficient assessed using MDCK cells; type: ADME, cell-based, Canis lupus familiaris; details: dog
# Serum [20] = assay: Protein binding in rat serum; type: ADME, cell-free
# in vivo [21] = details: rat, plasma, po, 5 mg/kg
# [22] = Fraction unbound ligand in dog serum; type: ADME, cell-free, Canis lupus familiaris
# [23] = Oral bioavailability in rat at 5 mg/kg, po in 1% CMC suspension; type: ADME, organism-based; details: in vivo
# Outline: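 Rat, oral dose of 5 mg/kg given as a suspension in 1% carboxymethylcellulose. Bioavailability was estimated relative to intravenous dosing.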
smiles,measurement,setting,value
O=C(N[C@H]1N=C(c2ccccc2)c2ccccc2NC1=O)c1cc(F)ccc1N1CCS(=O)(=O)CC1,TD50,[1],>50 µM
same,pIC50,[1],6.15
O=C(N[C@H]1N=C(c2ccccc2)c2ccccc2NC1=O)c1ccc(F)cc1N1CCCCC1,TD50,[1],>50 µM
same,pIC50,[1],5.12
O=C(N[C@H]1N=C(c2ccccc2)c2ccccc2NC1=O)c1cccnc1N1CCOCC1,TD50,[1],>50 µM
same,pIC50,[1],5.54
O=C(N[C@H]1N=C(c2ccccc2)c2ccccc2NC1=O)c1ccc(N2CCOCC2)cc1Cl,TD50,[2],>50 µM
same,pIC50,[2],6.10
same,solubility,[3],0.9 µg/mL
same,TD50,[1],>50 µM
same,pIC50,[1],5.85
same,TD50,[4],>50 µM
same,pIC50,[4],5.82
O=C(N[C@@H]1N=C(c2ccccc2)c2ccccc2NC1=O)C1CCCCC1,TD50,[1],>50 µM
same,pIC50,[1],< 4.30
COc1cc([N+](=O)[O-])ccc1C(=O)N[C@H]1N=C(c2ccccc2)c2ccccc2NC1=O,TD50,[2],>50 µM
same,pIC50,[2],6.30
same,TD50,[1],>50 µM
same,pIC50,[1],6.05
same,TD50,[4],>50 µM
same,pIC50,[4],6.00
O=C(Nc1ccccc1F)N[C@@H]1N=C(c2ccccc2)c2ccccc2NC1=O,Activity,[5],Non-toxic
same,Activity,[6],Non-toxic
same,Activity,[7],Non-toxic
same,TD50,[1],>50 µM
same,pIC50,[1],4.56
O=C(Nc1ccccc1F)N[C@H]1N=C(c2ccccc2)c2ccccc2NC1=O [RSV-604],fraction unbound,[8],0.05
same,Activity,Serum [9],95%
same,Activity,Cytochrome P450 3A4,Not Active
same,AUC(0-inf),in vivo [10],11700 ng·h/mL
same,half-life,[11],3.8 h
same,half-life,[12],2.6 h
same,Activity,Serum [13],95%
same,Cmax,[14],910 ng/mL
same,Vd,[15],2.2 L/kg
same,bioavailability,[16],> 90%
same,TD50,[2],>50 µM
same,pIC50,[2],6.15
same,fraction unbound,[17],0.05
same,Activity,[5],Non-toxic
same,Activity,Cytochrome P450 2C9,Not Active
same,Activity,Cytochrome P450 2D6,Not Active
same,Activity,Cytochrome P450 2C19,Not Active
same,Activity,[6],Non-toxic
same,solubility,[3],4.1 µg/mL
same,Activity,[7],Non-toxic
same,TD50,[1],>50 µM
same,pIC50,[1],6.05
same,Activity,Cytochrome P450 1A2,Not Active
same,Cmax,[18],3300 ng/mL
same,Papp,[19],13 ×10⁻⁶ cm/s
same,Activity,Serum [20],95%
same,AUC(0-inf),in vivo [21],10900 ng·h/mL
same,fraction unbound,[22],0.05
same,TD50,[4],>50 µM
same,pIC50,[4],5.85
same,bioavailability,[23],< 40%
O=C(Nc1ccccc1F)N[C@H]1N=C(c2ccccc2)c2ccccc2N(CC(=O)N2CCOCC2)C1=O,TD50,[1],>50 µM
same,pIC50,[1],< 4.30
O=C(CN1C(=O)[C@@H](NC(=O)Nc2ccccc2F)N=C(c2ccccc2)c2ccccc21)Nc1ccncc1,TD50,[1],>50 µM
same,pIC50,[1],4.85
O=C(N[C@H]1N=C(c2ccccc2)c2ccccc2NC1=O)c1cc(Cl)ccc1N1CCS(=O)(=O)CC1,TD50,[1],>50 µM
same,pIC50,[1],5.66
COc1cc([N+](=O)[O-])ccc1C(=O)NC1N=C(c2ccccc2)c2ccccc2NC1=O (stereo not given),TD50,[1],>50 µM
same,pIC50,[1],5.70
COc1cc(S(C)(=O)=O)ccc1C(=O)N[C@H]1N=C(c2ccccc2)c2ccccc2NC1=O,TD50,[2],>50 µM
same,pIC50,[2],6.30
same,solubility,[3],22 µg/mL
same,TD50,[1],>50 µM
same,pIC50,[1],6.30
same,TD50,[4],>50 µM
same,pIC50,[4],6.22
O=C(NC1N=C(c2ccccc2)c2ccccc2NC1=O)C1CCCCC1 (stereo not given),TD50,[1],>50 µM
same,pIC50,[1],4.90
O=C(N[C@H]1N=C(c2ccccc2)c2ccccc2NC1=O)C1CCCCC1,TD50,[1],>50 µM
same,pIC50,[1],5.48
CCNC(=O)CN1C(=O)[C@@H](NC(=O)Nc2ccccc2F)N=C(c2ccccc2)c2ccccc21,TD50,[1],>50 µM
same,pIC50,[1],< 4.30
COc1cc([N+](=O)[O-])ccc1C(=O)N[C@@H]1N=C(c2ccccc2)c2ccccc2NC1=O,TD50,[1],>50 µM
same,pIC50,[1],4.67
O=C(Nc1ccccc1F)NC1N=C(c2ccccc2)c2ccccc2NC1=O (stereo not given),Activity,[5],Non-toxic
same,Activity,[6],Non-toxic
same,Activity,[7],Non-toxic
same,TD50,[1],>50 µM
same,pIC50,[1],4.56

# — ChEMBL document CHEMBL1142977, “1,4-benzodiazepines as inhibitors of respiratory syncytial virus. The identification of a clinical candidate” (J Med Chem, 2007)
